Data taken from publication PMC10100262 (Chemmedchem, 2022).

How the values were obtained:
[1] = Determination of log D; assay type: physicochemical; details: pH 7.4
How it was run: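 68Ga-labeled peptide conjugate, molar activity adjusted to 1 GBq/μmol, 0.7–1 MBq per test. Partitioned between 1-octanol and 0.05 M phosphate buffer pH 7.4 by vigorous shaking for 2 min. Phases separated by centrifugation; equal aliquots of each phase γ-counted. Run thrice, each in triplicate.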

[2] = assay type: in vitro ADME; details: pooled human serum, 37 °C; activity in precipitated serum protein pellet
How it was run: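 68Ga-labeled peptide conjugate (20–25 MBq; molar activity set to 1 GBq/μmol) incubated in pooled human serum at 37 °C. Samples taken at 15-min intervals into an equal volume of ice-cold ethanol, held 1 min on ice and centrifuged 90 s. Activity measured in pellet and supernatant; supernatant analyzed by radio-HPLC. Three experiments per radioligand.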

| Compound | logD ([1]; 1‐octanol/phosphate buffer) | protein‐associated activity (protein‐bound activity fraction) [2] [%] | logD [1] |
| --- | --- | --- | --- |
| C[C@@H](O)[C@H](NC(=O)[C@@H]1CSSC[C@H](NC(=O)[C@@H](Cc2ccccc2)NC(=O)CN2CCN(CC(=O)O)CCN(CC(=O)O)CCN(CC(=O)O)CC2)C(=O)N[C@@H](Cc2ccc(O)cc2)C(=O)N[C@H](Cc2c[nH]c3ccccc23)C(=O)N[C@@H](CCCCN)C(=O)N[C@@H]([C@@H](C)O)C(=O)N1)C(=O)O [[^68Ga]Ga‐8, metal not drawn] | -4.09 ± 0.07 | 19.7±2.2 |  |
| C[C@@H](O)[C@H](NC(=O)[C@@H]1CSSC[C@H](NC(=O)[C@@H](Cc2ccccc2)NC(=O)CCC(C(=O)O)N2CCN(CC(=O)O)CCN(CC(=O)O)CCN(CC(=O)O)CC2)C(=O)N[C@@H](Cc2ccc(O)cc2)C(=O)N[C@H](Cc2c[nH]c3ccccc23)C(=O)N[C@@H](CCCCN)C(=O)N[C@@H]([C@@H](C)O)C(=O)N1)C(=O)O (some centres unmarked) [[^68Ga]Ga‐9, metal not drawn] |  | 29.0±3.5 | -4.11 ± 0.11 |
| C[C@@H](O)[C@H](NC(=O)[C@@H]1CSSC[C@H](NC(=O)[C@@H](Cc2ccccc2)NC(=O)CC[C@H](C(=O)O)N2CCN(CC(=O)O)CCN(CC(=O)O)CC2)C(=O)N[C@@H](Cc2ccc(O)cc2)C(=O)N[C@H](Cc2c[nH]c3ccccc23)C(=O)N[C@@H](CCCCN)C(=O)N[C@@H]([C@@H](C)O)C(=O)N1)C(=O)O [[^68Ga]Ga‐10, metal not drawn] | -3.72 ± 0.02 | 16.9±3.5 |  |
| C[C@@H](O)[C@H](NC(=O)[C@@H]1CSSC[C@H](NC(=O)[C@@H](Cc2ccccc2)NC(=O)CCC(C(=O)O)N2CCN3CCN(CCN(CC(=O)O)CC3)CC2)C(=O)N[C@@H](Cc2ccc(O)cc2)C(=O)N[C@H](Cc2c[nH]c3ccccc23)C(=O)N[C@@H](CCCCN)C(=O)N[C@@H]([C@@H](C)O)C(=O)N1)C(=O)O (some centres unmarked) [[^68Ga]Ga‐11, metal not drawn] |  | 15.7±3.6 | -3.02 ± 0.08 |
